# Compound activity deposited in PubChem by several laboratories.
# TPT1 inhibitor: blocks Candida albicans tRNA 2'-phosphotransferase. inhibition, % at 5 µM. recombinant caTPT1, FP RNA substrate dephosphorylation. actives 0.81% (n = 300,000). AID 1962;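 active = inhibition above the mean of all tested compounds plus 3 SD, set per screening campaign, cut at about 24% in these data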;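 also: plate controls were DMSO alone for no effect and ferristatin control at 100 nM for full effect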
# Rpn11 inh: inhibitors of human proteasome Rpn11 | actives 0.59% (n = 360,000) | human 26S proteasome, Ub4-pepOG fluorescence polarization; 20S core pre-blocked with epoxomicin | AID 588493 | O00487 | calls only at 20 µM;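 active = inhibition at 20 µM, scaled to each plate's controls, above about 33%, limit read from the data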
# Target sequence (O00487 whole entry, looked up): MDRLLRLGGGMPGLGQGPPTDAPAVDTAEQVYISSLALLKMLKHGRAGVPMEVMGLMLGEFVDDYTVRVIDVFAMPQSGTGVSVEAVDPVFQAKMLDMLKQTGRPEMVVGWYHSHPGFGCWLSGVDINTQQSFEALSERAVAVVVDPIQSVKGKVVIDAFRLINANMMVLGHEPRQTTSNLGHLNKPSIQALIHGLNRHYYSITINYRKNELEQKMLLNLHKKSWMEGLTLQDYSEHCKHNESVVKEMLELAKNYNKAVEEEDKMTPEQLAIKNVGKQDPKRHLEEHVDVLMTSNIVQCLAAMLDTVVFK
# CSN inh: inhibitors of human CSN-mediated cullin deneddylation; actives 0.38% (n = 360,000); Q92905; AID 651999; Purified CSN, SCF-Nedd8-OG deneddylation, fluorescence polarization; inhibition, % at 12.5 µM;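 active = pattern-corrected inhibition above about 35%, with an unprinted fluorescence ratio check between 0.5 and 1.5, limit read from the data, passing the limit was not always enough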;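 also: 0% = enzyme with substrate and 100% = substrate without enzyme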
# Target sequence (Q92905 whole entry, looked up, one chain of several): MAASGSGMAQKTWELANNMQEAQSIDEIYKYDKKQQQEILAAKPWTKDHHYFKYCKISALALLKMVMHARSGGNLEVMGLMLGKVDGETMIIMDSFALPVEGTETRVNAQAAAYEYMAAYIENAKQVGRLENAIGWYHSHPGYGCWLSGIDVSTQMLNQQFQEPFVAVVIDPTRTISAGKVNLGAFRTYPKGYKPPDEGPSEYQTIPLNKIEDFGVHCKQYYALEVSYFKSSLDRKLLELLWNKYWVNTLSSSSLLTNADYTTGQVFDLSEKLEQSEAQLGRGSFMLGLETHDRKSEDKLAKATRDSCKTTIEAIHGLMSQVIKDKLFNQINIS
#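 Test system: Human Csn5 produced in HEK293T cells | Compound: 12.5 µM single point | Times: 90 min, room temperature | Signal: Fluorescence polarization readout | Read-out basis: % inhibition of substrate cleavage by Csn5 | Controls: no-enzyme wells high, enzyme-with-substrate wells low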
# IDE act: boosts human insulin-degrading enzyme activity in HEK cells; FAbeta-B cleavage, fluorescence polarization; 0% vehicle, 100% cell-free pure enzyme wells; activation, % at 5.96 µM; actives 0.073% (n = 340,000); AID 493087;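 active = activation above the mean of all tested compounds plus 3 SD, set per screening campaign, cut at about 17% in these data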
# HNF4A DNA FP: change in binding of human HNF4 alpha to DNA; HNF4a-FITC DNA binding, fluorescence polarization, 1 h; activity change, % at 10 µM; actives 0.3% (n = 360,000); in the data active = activity change above about 30%, passing the limit was not always enough
# IDE cell inh: inhibitors of human insulin-degrading enzyme in cells; AID 434962; actives 0.41% (n = 320,000); HEK cells, FAbetaB cleavage, fluorescence polarization; P14735; inhibition, % at 5.59 µM;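 active = percent inhibition above the average of all tested compounds plus 3 SD, set per screening campaign, cut at about 16% in these data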;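 also: IDE supplied by intact live HEK cells; FP after avidin binding of uncleaved biotin substrate so inhibition keeps polarization high; 0% = DMSO wells and 100% = 60 µM reference IDE inhibitor Ii1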
# TPT1 inh confirm: confirmation of Candida albicans TPT1 inhibitors. shares compounds with TPT1 inhibitor. recombinant caTPT1, fluorescence polarization, RNase T1 coupled. inhibition, % at 5 µM. actives 74% (n = 2,400). AID 2149;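 active = inhibition above the primary screen limit, the mean inhibition of all tested compounds plus 3 SD, cut at about 25% in these data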
# RNase T1 counter: blocks Aspergillus oryzae RNase T1, a TPT1 counter-screen; shares compounds with TPT1 inhibitor; RNase T1 cleavage, fluorescence polarization, 1536-well; inhibition, % at 5 µM; actives 83% (n = 2,400); AID 2153;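 active = inhibition above the solvent-only control well mean plus 3 SD, limit set per screening run, cut at about 23% in these data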;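 also: plate controls were DMSO wells with enzyme for no effect and wells without RNase T1 for full effect; inhibitors block cleavage so intact labeled substrate keeps polarization high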
# Starred values were filed as active, the others as inactive; i = inactive; x = no result given; + = active, no number. An excerpt weighted towards active compounds, which were near 1.7% of everything screened.
SMILES,TPT1 inhibitor,Rpn11 inh,CSN inh,IDE act,HNF4A DNA FP,IDE cell inh,TPT1 inh confirm,RNase T1 counter
COC(=O)C1CC(=O)c2ccsc2C1 (configuration not stated),64*,i,-1,-5,-3,7,1,4
CCCCN(CCCC)C(=O)CSc1nnc(-c2cc(OC)c(OC)c(OC)c2)o1,1,i,0,4,-2,-4,x,x
C=CCc1cccc2cc(C(=O)N3CCN(c4ccccn4)CC3)c(=O)oc12,5,i,-7,2,-2,3,x,x
Cc1ccc(-c2n[nH]c(=O)c3ccccc23)cc1S(=O)(=O)NCC1CCCO1 (configuration not stated),-1,i,-4,-6,2,4,x,x
Cc1ccc(S(=O)(=O)c2cc(C#N)c(=O)[nH]c2N)cc1,33*,i,12,8,10,2,23,29*
CSc1ccc(C2NC(=O)c3c(sc4c3CCN(C)C4)N2)cc1 (configuration not stated),105*,x,46*,-16,54,11,97*,101*
CCN1C(=O)c2cccc3c(NC(=O)c4ccc5c(c4)OCCO5)ccc1c23,47*,x,20,-2,60*,0,65*,72*
Cc1ccc(SC(C)C(=O)NCc2ccncc2)cc1 (configuration not stated),114*,i,-6,-17,-3,7,6,7
CCOc1ccc(/C=C2\SC(=S)N(CCC(=O)Nc3cccc(C(=O)O)c3)C2=O)cc1,-3,i,16,1,-1,-1,x,x
COc1ccc(C(=O)Nn2cnnc2)cc1OC,1,i,1,4,0,-3,x,x
CCCc1cc(=O)n(-c2nc3ccccc3s2)[nH]1,-6,i,6,0,-3,9,x,x
Cc1ccc(-c2cc(C(=O)O)c3sc(N4CCCCC4)nc3n2)cc1,27*,i,-7,3,1,9,5,10
Nc1c(C(=O)NCc2ccco2)c2nc3ccccc3nc2n1CCc1ccccc1F,14,i,1,3,7,0,x,x
CC(C)Cc1cc(C(=O)N(C)C2CCCN(Cc3ccccc3F)C2)n(C)n1 (configuration not stated),2,i,-5,1,-4,3,x,x
COc1cc(OC)cc(C(=O)NC(=S)N2CCCCCC2)c1,43*,i,0,3,1,-10,2,4
CN1C2CCC1/C(=C\c1ccc(F)cc1)C(=O)/C2=C/c1ccc(F)cc1,0,i,4,3,-1,-1,x,x
N#CC1=C(N)OC2=C(CC/C2=C\c2ccccc2Cl)C1c1ccccc1Cl (configuration not stated),67*,x,70,-6,81,3,81*,89*
CN1CCc2c(sc(NC(=O)c3ccc4ccccc4c3)c2C(N)=O)C1,34*,x,33,-7,32,5,25*,34*
CCN1CCc2c(sc(NC(=O)c3ccc(S(=O)(=O)N4CCOCC4)cc3)c2C(N)=O)C1,9,i,1,0,6,7,x,x
N#Cc1ccccc1Cn1c(=O)n(CCC(=O)NCc2ccco2)c(=O)c2ccccc21,+,i,-4,0,1,0,20,25*
O=S(=O)(NCc1ccc(F)cc1)c1cc(Br)ccc1Br,x,i,0,0,-3,6,x,x
CN1CCc2c(sc3c2C(=O)NC(c2cccs2)N3)C1 (configuration not stated),34*,i,4,-4,1,8,23,35*
CC1Cc2cc(/C=C3/SC(=S)NC3=O)ccc2O1 (configuration not stated),0,i,-2,7,4,4,x,x
CCCCOCCCNC(=O)C[C@@H]1C[C@@]2(C(=O)OC)CCCCC=C2N(Cc2ccc3c(c2)OCO3)C1=O,x,x,-2,x,3,x,x,x
Cc1ccc(CSCc2ccc(C(=O)O)o2)cc1,1,i,0,3,-1,-2,x,x
SMILES,TPT1 inhibitor,Rpn11 inh,CSN inh,IDE act,HNF4A DNA FP,IDE cell inh,TPT1 inh confirm,RNase T1 counter
C=CCOC(=O)C1=C(C)NC(SCC(=O)NC(=O)OCC)=C(C#N)C1c1cccnc1 (configuration not stated),25*,i,1,-2,-8,3,23,31*
COc1cc(C(=O)NCC(=O)OC(C)C(=O)Nc2ncc(Cl)cc2Cl)cc(OC)c1OC (configuration not stated),0,i,-1,6,1,3,x,x
CN(CC(=O)Nc1ccc(Cl)c(C(F)(F)F)c1)C(=O)c1cccnc1Sc1ccccc1,-4,i,2,6,1,3,x,x
Cc1ccc(CN=Cc2[nH]c3ccc(Br)c(Cl)c3c2O)cc1,70*,i,0,-7,46*,10,130*,129*
CCc1ccc(-c2cc(C(=O)N/N=C/c3ccccn3)[nH]n2)cc1,0,i,2,0,5,1,x,x
Cc1cc(=O)oc2cc3c(cc12)OCO3,3,i,2,5,0,0,x,x
NNC(=O)c1oc2nc(-c3ccco3)cc(-c3ccco3)c2c1N,66*,i,-1,x,10,-1,48*,61*
Cc1ccc(-n2nnnc2SCc2nc3sc(C)c(C)c3c(=O)[nH]2)cc1,20,x,17,-2,30,8,x,x
COc1ccc(/C=N\Nc2ccc([N+](=O)[O-])cc2)c(C(=O)O)c1OC,38*,i,2,1,1,7,46*,60*
O=c1[nH]c2ccccc2nc1/C=C(\O)C1CC1,27*,i,-3,1,2,1,4,8
CSc1nsc(/C=C/Nc2ccc(O)cc2C)c1C#N,26*,x,17,-9,111,1,22,33*
Cc1ccc(/C=C2\SC(=S)N(CCCC(=O)Nc3ccccn3)C2=O)cc1,-2,i,5,3,-1,-4,x,x
CC1CCc2cccc3c2N1c1cc(C#N)c(C#N)cc1O3 (configuration not stated),26*,i,8,-1,2,1,22,31*
CCCOC(=O)CCCCCCCCC(O)CN1CCCCC1 (configuration not stated),2,i,3,2,2,-2,x,x
Cc1ccc(S(=O)(=O)NN2C(=O)/C(=C/c3cccn3C)SC2=S)cc1,57*,x,x,x,x,-12,60*,74*
CNC(=O)/C(C#N)=C/c1c(N2CCCCCC2)nc2ccccn2c1=O,36*,i,8,-2,7,2,51*,60*
